Reference: ChEMBL document CHEMBL5712922, “Synergistic effects of type I PRMT and PARP inhibitors against non-small cell lung cancer cells” (Clin Epigenetics, 2021)
Active and inactive are the calls of the source. The rule behind the calls is not given here.

Tests used:
A549 [1] = assay: Synergistic antiproliferative activity against human A549 cells pretreated with MS023 for 24 hrs followed by compound addition at 10 uM measured after for 24 hrs relative to control; assay type: functional
Summary of the method: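 A549 seeded 20K/well; next day 16.5 μM MS023 or DMSO for 24 h, then 181 epigenetic library drugs at 10 μM for 24 h. Viability by Viacount flow cytometry after trypsinization; heat-killed well as total death control. Synergy Index = (monotherapy viability × MS023 viability effect)/combination viability; also synergy percentage (1 − 1/SI)×100.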

A549 [2] = assay: Antiproliferative against human A549 cells assessed as viable cells pretreated with MS023 for 24 hrs followed by compound addition at 10 uM measured after for 24 hrs relative to control; conditions: A549, 24 h, read-out: Activity
SK-LU-1 [3] = assay: Antiproliferative against human SK-LU-1 cells expressing MTAP clone 1 assessed as […] treated for 7 days with replenishment of medium for every 48 hrs by MTT assay (reference value: 16.3 uM); assay type: functional, cell-based
A549 [4] = assay: Induction of DNA damage in human A549 cells at 2 uM for 7 days by gamma-H2AX analysis; assay type: functional, cell-based; conditions: time 7.0 day
Summary of the method: (§1)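 A549 cells grown on coverslips under MTT treatment conditions (inhibitors replenished every 48 h) for 7 days with MS023 (0.2–2 µM) and/or BMN-673 (50 nM); fixed in 4% paraformaldehyde, Triton-permeabilized, stained with anti-γ-H2AX (1:1000, 16 h, 4 °C) and Alexa488 secondary, DAPI counterstain. ≥200 cells imaged; fraction with >5 foci reported; unpaired t tests.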

SK-LU-1 [5] = assay: Antiproliferative against human SK-LU-1 cells expressing MTAP clone 2 assessed as […] treated for 7 days with replenishment of medium for every 48 hrs by MTT assay (reference value: 16.3 uM); assay type: functional, cell-based
HCC4006 [6] = assay: Antiproliferative against human HCC4006 cells expressing MTAP clone 1 assessed as […] treated for 7 days with replenishment of medium for every 48 hrs by MTT assay (reference value: 0.24 uM); assay type: functional, cell-based
Summary of the method: (§2)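 Parental, empty-vector (pLoc) or MTAP-re-expressing lentiviral clone cells (blasticidin 3 µg/ml selected) seeded day 0; MS023 (0.2–2 μM final) and/or BMN-673 (0.3–50 nM final) or DMSO added after 16 h, replenished with medium every 48 h. Day 7: MTT reagent 3 h at 37 °C, solvent, absorbance 590 nm; triplicates; percent death = 1 − (treated/DMSO).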

HCC4006 [7] = assay: Antiproliferative against human HCC4006 cells expressing MTAP clone 2 assessed as […] treated for 7 days with replenishment of medium for every 48 hrs by MTT assay (reference value: 0.24 uM); assay type: functional, cell-based; summary of the method: as §2
A549 [8] = assay: Antiproliferative against human A549 cells expressing MTAP clone 2 assessed as […] treated for 7 days with replenishment of medium for every 48 hrs by MTT assay (reference value: 4.4 uM); assay type: functional, cell-based
A549 [9] = assay: Antiproliferative against human A549 cells assessed as reduction in cell viability at 16.5 uM for 24 hrs relative to control; assay type: functional
Summary of the method: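 A549 cells exposed to MS023 for 24 h in dose–response; viability read by flow cytometry with Viacount dye reagent distinguishing viable, pre-apoptotic and dead cells.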

A549 [10] = assay: Antiproliferative against human A549 cells expressing MTAP clone 1 assessed as […] treated for 7 days with replenishment of medium for every 48 hrs by MTT assay (reference value: 4.4 uM); assay type: functional, cell-based; summary of the method: as §2
A549 [11] = assay: Induction of DNA damage in human A549 cells assessed as increase in stained cells at 2 uM for 7 days by gamma-H2AX analysis (reference value: 3.9%); assay type: functional; conditions: time 7 day; summary of the method: as §1
A549 [12] = assay: Induction of DNA damage in human A549 cells assessed as increase in stained cells at 0.2 uM for 7 days by gamma-H2AX analysis (reference value: 3.9%); assay type: functional; conditions: time 7 day; summary of the method: as §1
A549 [13] = assay: Induction of cell death in human A549 cells assessed as bliss energy score at 0.3 nM in presence of GSK 591 by viacount reagent based analysis; assay type: functional
A549 [14] = assay: Induction of DNA damage in human A549 cells assessed as increase in stained cells at 50 nM for 7 days by gamma-H2AX analysis (reference value: 3.9%); assay type: functional; conditions: time 7 day; summary of the method: as §1
A549 [15] = assay: Induction of cell death in human A549 cells assessed as bliss energy score at 0.3 nM in presence of EPZ 15666 by viacount reagent based analysis; assay type: functional
PEO1 [16] = assay: Antiproliferative activity against BRCA2 deficient human PEO1 cells at 3.75 to 60 nM in presence of MS023; assay type: functional, cell-based; conditions: dose 3.75-60 nM
Summary of the method: (§3)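 PEO1 and PEO4 ovarian cells seeded 3,000/well; treated one day after plating with MS023 and/or BMN-673 or DMSO vehicle, medium with inhibitors replenished every 48 h. Six days after first treatment, nuclei stained with Hoechst 33342 (10 µg/ml final, 30 min) and counted by plate imaging; counts normalized to DMSO wells. Combination effect expressed as Bliss score.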

[17] = Antiproliferative activity against human PEO4 cells expressing BRCA2 mutant assessed as bliss energy score at 3.75 to 60 nM in presence of MS023; assay type: functional; conditions: dose 3.75-60 nM; summary of the method: as §3
PEO1 [18] = assay: Antiproliferative activity against BRCA2 deficient human PEO1 cells assessed as bliss energy score at 3.75 to 60 nM in presence of MS023; assay type: functional; conditions: dose 3.75-60 nM; summary of the method: as §3
A549 [19] = assay: Induction of DNA damage in human A549 cells at 50 nM in presence of MS023 for 7 days by gamma-H2AX analysis; assay type: functional, cell-based; conditions: time 7.0 day; summary of the method: as §1
PEO4 [20] = assay: Antiproliferative activity against human PEO4 cells expressing BRCA2 mutant at 3.75 to 60 nM; assay type: functional, cell-based; conditions: dose 3.75-60 nM; summary of the method: as §3
A549 [21] = assay: Induction of DNA damage in human A549 cells at 50 nM for 7 days by gamma-H2AX analysis; assay type: functional, cell-based; conditions: time 7.0 day; summary of the method: as §1
A549 [22] = assay: Antiproliferative against human A549 cells assessed as killed cells at 0.3 nM treated for 7 days in presence of MS023 with replenishment of medium for every 48 hrs by MTT assay relative to control; conditions: time 7 day
A549 [23] = assay: Antiproliferative against human A549 cells expressing MTAP clone 1 assessed as […] treated at 25 to 50 nM for 7 days in presence of MS023 with replenishment of medium for every 48 hrs by MTT assay relative to control; assay type: functional; design: scale not given: the % may be the effect or the level left; conditions: dose 25-50 nM, time 7 day
A549 [24] = assay: Induction of DNA damage in human A549 cells assessed as increase in stained cells at 50 nM for 7 days in presence of MS023 by gamma-H2AX analysis (reference value: 3.9%); assay type: functional; conditions: time 7 day; summary of the method: as §1
A549 [25] = assay: Induction of cell death in human A549 cells at 0.3 nM in presence of 2 uM MS023 by viacount reagent based analysis; assay type: functional
PEO1 [26] = assay: Antiproliferative activity against BRCA2 deficient human PEO1 cells at 3.75 to 60 nM; assay type: functional, cell-based; conditions: dose 3.75-60 nM; summary of the method: as §3
PEO4 [27] = assay: Antiproliferative activity against human PEO4 cells expressing BRCA2 mutant at 3.75 to 60 nM in presence of MS023; assay type: functional, cell-based; conditions: dose 3.75-60 nM; summary of the method: as §3
A549 [28] = assay: Induction of DNA damage in human A549 cells assessed as increase in stained cells at 1 nM for 7 days by gamma-H2AX analysis (reference value: 3.9%); assay type: functional; conditions: time 7 day
A549 [29] = assay: Antiproliferative against human A549 cells expressing MTAP clone 2 assessed as […] treated at 25 to 50 nM for 7 days in presence of MS023 with replenishment of medium for every 48 hrs by MTT assay relative to control; assay type: functional; design: scale not given: the % may be the effect or the level left; conditions: dose 25-50 nM, time 7 day

Q: Which results are given for `COC1CCN(C(=O)c2cc(Cc3n[nH]c(=O)c4ccccc34)ccc2F)CC1` [AZD2461]?
A: Activity (A549 [1]): 67%; viability at 10 µM (A549 [2]): 54.2%

Q: With `NC(=O)c1ccc(I)c([N+](=O)[O-])c1` [INIPARIB] as the molecule, how does the Activity (A549 [1]) read?
A: 15%

Q: What about the viability at 10 µM (A549 [2]) of the same molecule?
A: 54.2%

Q: With `CNCc1ccc(-c2[nH]c3cc(F)cc4c3c2CCNC4=O)cc1` [RUCAPARIB] as the molecule, how does the Activity (A549 [1]) read?
A: 24%

Q: And the viability at 10 µM (A549 [2])?
A: 54.2%

Q: For `CN(C)CC(=O)Nc1ccc2[nH]c(=O)c3ccccc3c2c1.Cl` [PJ34], which Activity (A549 [1]) is on record?
A: 21%

Q: And the viability at 10 µM (A549 [2])?
A: 54.2%

Q: Which IC50 (SK-LU-1 [3]) does the source give for `CC(C)Oc1ccc(-c2c[nH]cc2CN(C)CCN)cc1` here?
A: 36.7 µM

Q: And the Activity (A549 [4])?
A: Active

Q: And the IC50 (SK-LU-1 [5])?
A: 41 µM

Q: What about the IC50 (HCC4006 [6]) of the same molecule?
A: 0.47 µM

Q: What about the IC50 (HCC4006 [7]) of the same molecule?
A: 0.56 µM

Q: And the IC50 (A549 [8])?
A: 13.4 µM

Q: What about the Activity (A549 [9]) of the same molecule?
A: 23%

Q: And the IC50 (A549 [10])?
A: 5.1 µM

Q: What about the Activity (A549 [11]) of the same molecule?
A: 27.6%

Q: What about the Activity (A549 [12]) of the same molecule?
A: 19.6%

Q: With `C[C@]1(c2nc3c(C(N)=O)cccc3[nH]2)CCCN1` [VELIPARIB] as the molecule, how does the Activity (A549 [1]) read?
A: 98%

Q: What about the viability at 10 µM (A549 [2]) of the same molecule?
A: 54.2%

Q: Which results are given for `Cc1ccc(S(=O)(=O)O)cc1.NC(=O)c1cccc2cn(-c3ccc([C@@H]4CCCNC4)cc3)nc12`?
A: Activity (A549 [1]): 11%; viability at 10 µM (A549 [2]): 54.2%

Q: Which results are given for `O=C(c1cc(Cc2n[nH]c(=O)c3ccccc23)ccc1F)N1CCN(C(=O)C2CC2)CC1` [OLAPARIB]?
A: Activity (A549 [1]): 48%; viability at 10 µM (A549 [2]): 54.2%

Q: For `Cn1ncnc1[C@H]1c2n[nH]c(=O)c3cc(F)cc(c23)N[C@@H]1c1ccc(F)cc1` [TALAZOPARIB], which Activity (A549 [13]) is on record?
A: 19.892

Q: And the Activity (A549 [14])?
A: 40.4%

Q: And the Activity (A549 [15])?
A: 13.506

Q: And the Activity (PEO1 [16])?
A: Active

Q: What about the Activity [17] of the same molecule?
A: 21.64

Q: What about the Activity (PEO1 [18]) of the same molecule?
A: 17.98

Q: What about the Activity (A549 [19]) of the same molecule?
A: Active

Q: And the Activity (PEO4 [20])?
A: inactive

Q: What about the Activity (A549 [21]) of the same molecule?
A: Active

Q: And the Activity (A549 [22])?
A: >80%

Q: What about the Activity (A549 [23]) of the same molecule?
A: 50%

Q: What about the Activity (A549 [24]) of the same molecule?
A: 69.5%

Q: What about the Activity (A549 [25]) of the same molecule?
A: Active

Q: What about the Activity (PEO1 [26]) of the same molecule?
A: Active

Q: What about the Activity (PEO4 [27]) of the same molecule?
A: Active

Q: And the Activity (A549 [28])?
A: 24.8%

Q: What about the Activity (A549 [29]) of the same molecule?
A: 50%

Q: For `CCCOc1ccc(CCc2nc3cc(-c4c(C)noc4C)ccc3n2CCN2CCOCC2)cc1`, which viability at 10 µM (A549 [2]) is on record?
A: 54.2%

Q: With `O=C(O)[C@]1(Cc2cccc(Nc3nccs3)n2)CC[C@@H](Oc2cccc(Cl)c2F)CC1` [MK-5108] as the molecule, how does the viability at 10 µM (A549 [2]) read?
A: 54.2%
